# Most compounds without a hit are left out; they make up all but 2.2% or so of the library.
# IEC-6 cytotox: counter-screen for KLF5 inhibitors: cytotoxicity in IEC-6 cells; hit rate 0.78% among 290,000; IEC-6 cytotoxicity, luminescence viability; inhibition, % at 5 µM; in the data active = inhibition above about 22%;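 also: 0% = plate median of test compound wells and 100% = cytotoxic reference compound wells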
# MT stabilize HCS: microtubule stabilizers in HeLa cells; % tubulin-high responders, % at 10 µM; hit rate 0.83% among 200,000; HeLa tubulin immunostaining HCS, 24 h; share of cells brighter than vehicle mean+2SD;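 active = plate Z-score above 3 for both tubulin-high and condensed-nucleus cell shares, with cell loss under 80%, at 10 µM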;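 also: anti alpha tubulin signal scored within the nucleus-defined area of each cell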
# APP 5UTR inh: APP translation inhibition; AID 1285; SH-SY5Y APP 5'UTR-luciferase reporter, luminescence; inhibition, % at 2 µM; hit rate 0.82% among 190,000;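 active = inhibition above a set limit, derived from the sample mean plus 3 SD, cut at about 45% in these data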
# Ba/F3 V617F tox: loss of viability in JAK2V617F-driven Ba/F3 cells; Ba/F3 EpoR-JAK2V617F viability, ATP luminescence; inhibition, % at 5.6 µM; hit rate 1.1% among 220,000;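 active = inhibition above the campaign mean plus 3 SD over all tested compounds, cut at about 24% in these data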;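 also: cytokine-independent growth of Ba/F3 cells driven by EpoR plus mutant JAK2; 0% = DMSO-treated cells and 100% = JAK inhibitor I control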
# b-catenin transl: beta-catenin nuclear translocation modulation | HeLa beta-catenin nuclear translocation, immunofluorescence imaging | nuclear translocation activity, % at 5 µM | hit rate 0.3% among 190,000;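 active = nuclear translocation activity above 50% at 5 µM, with a well cell count of 50 or more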;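 also: per-cell ratio of nuclear to cytoplasmic median beta-catenin stain intensity; plate controls were DMSO negative control for no effect and GSK-3 inhibitor IX positive control for full effect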
#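 Test system: human HeLa cells, native beta-catenin. Compound dosing: 5 µM primary single dose, 0.1% DMSO, 0.02–20 µM confirmation series. Incubation: compound exposure 24 h at 37°C. Detection: beta-catenin immunostaining with DAPI counterstain, 20x imaging, 6 fields/well. Read-out basis: Nuclear/cytoplasmic beta-catenin signal ratio, % activation.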
# BaF3 parental: parental Ba/F3 viability inhibition as JAK2V617F counter-screen | hit rate 1.1% among 220,000 | inhibition, % at 5.6 µM | AID 1486 | CellTiter-Glo ATP luminescence;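 active = inhibition above a per-campaign cutoff, the mean inhibition of all tested compounds plus 3 SD, cut at about 27% in these data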;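 also: 0% = DMSO wells and 100% = JAK Inhibitor I control wells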
# An asterisk follows results filed as active; · = no result given.
SMILES,IEC-6 cytotox,MT stabilize HCS,APP 5UTR inh,Ba/F3 V617F tox,b-catenin transl,BaF3 parental
O=C(NNc1ccnc2cc(Cl)ccc12)C1CCCCC1,10,2,18,25*,3,36*
COc1ccc(Cc2nnc(N/N=C/c3ccc(O)cc3)[nH]c2=O)cc1OC,-3,11,86*,-5,0,4
Oc1ccc(CN2CCc3ccccc3C2)c2cccnc12,6,2,87*,75*,0,77*
Cc1cccc(/C=N/NC(=O)c2ccc(NC(=O)c3cccc(Cl)c3)cc2)n1,-8,·,·,·,·,·
COc1cccc(/C=N/Nc2nccnc2Cl)c1O,7,5,51*,95*,2,94*
C#CCOc1ccccc1CNC1CCN(Cc2ccccc2)CC1,6,·,·,·,·,·
O=C(CSc1nnc(Cc2ccccc2)o1)N1CCc2ccccc21,-4,4,0,0,-8,4
CN(CC(=O)Nc1ccccc1Cl)C(=O)COC(=O)c1cnccn1,-2,·,·,·,·,·
On1onc2c3cc(-c4ccccc4)nc3ccc21,3,2,61*,100*,3,97*
Cc1ccc(N2CC(O)(c3cccs3)[N+]3=C2CCCC3)cc1 (centres undefined),4,3,-4,9,3,45*
O=C(O)c1cccc(NC(=O)C23CC4CC(C2)CC(n2cnc(Cl)n2)(C4)C3)c1,4,1,43,2,·,5
Cc1cccc(-n2ncc3c(NCc4ccco4)ncnc32)c1,8,28*,-49,-1,45,4
Cc1nc2cc(NS(=O)(=O)c3c(C)c(C)cc(C)c3C)ccc2s1,6,5,-11,3,0,7
Cn1c(=O)c2c(nc(CN3CCC(C(N)=O)CC3)n2CCc2ccccc2)n(C)c1=O,2,2,4,-4,114*,-2
O=C(Nc1ccc(Oc2ccccc2)cc1)C1CC1,4,3,-26,-3,-5,-1
COC(CNC(=O)CCc1c(C)nc2c(-c3ccc(F)cc3)c(C)nn2c1C)OC,-2,3,55*,0,-7,5
CCOC(=O)C1CCN(C(=O)c2ccc(Cl)c(S(=O)(=O)N3CCCC3)c2)CC1,-4,·,·,·,·,·
Cc1ccc(C)c(NC(=O)c2cc(-c3cc(C)c(C)cc3O)n[nH]2)c1,-6,·,·,·,·,·
COc1cccc(C(=O)Oc2c(Br)cc(Br)cc2/C=N/NC(=O)c2cc(C)[nH]n2)c1,41*,2,45*,5,4,8
CC(C)OC(=O)c1ccc(NC(=O)c2ccccc2)cc1,2,2,-100,4,-1,8
Cc1cc(C(=O)CSc2nc3ccccc3c(=O)[nH]2)c(C)n1CC1CCCO1 (centres undefined),4,2,-103,35*,1,40*
CCC(=O)NC(c1ccc(OC)c(OC)c1)c1cc(Cl)c2cccnc2c1O (centres undefined),11,6,62*,81*,1,39*
Oc1ccc(CNc2ccccc2F)c2cccnc12,-4,3,48*,3,-1,2
CCCCN(CC)c1nc(-c2ccncc2)nc2ccccc12,1,2,-8,-2,-2,2
Cc1ccc(C)c(OCCNc2ncccc2[N+](=O)[O-])c1,6,·,·,·,·,·
SMILES,IEC-6 cytotox,MT stabilize HCS,APP 5UTR inh,Ba/F3 V617F tox,b-catenin transl,BaF3 parental
CN(C)c1ccc([C@@H]2[C@@H]([N+](=O)[O-])[C@H]3C=Cc4ccccc4N3[C@H]2C(=O)c2ccc(Cl)cc2)cc1,0,20,-44,7,3,40*
Cc1nc(NC(=O)c2ccc(F)cc2)sc1C(=O)Nc1ccc2c(c1)CCC2,-4,1,-28,-4,·,-1
COc1ccc(C2CC(C(F)(F)F)n3nc(C(=O)NCc4c(C)nn(C)c4C)c(Cl)c3N2)cc1 (centres undefined),5,3,-11,36*,-3,44*
CC(C)CNS(=O)(=O)c1ccc(CCC(=O)NCc2ccncc2)cc1,2,1,-24,1,-3,90*
CCCC(=O)Nc1nc2ccc(C(=O)OCC)cc2s1,-4,8,-61,0,-3,2
C[n+]1c2n(c3ccccc31)N=C(c1ccc(-c3ccccc3)cc1)CS2,16,5,0,99*,-2,71*
Cc1cccc2cc(/C=N/NC(=O)c3ccncc3)c(Cl)nc12,8,·,·,-2,0,-4
CCCCCCC1/C(=N\NC(=O)c2ccccc2)CCC1C(=O)OC (centres undefined),0,·,·,·,·,·
COc1ccc(/C=C/C(=O)Nc2cccnc2Cl)cc1,4,·,·,·,·,·
Cc1cc(C)n(C(C)CC(=O)Nc2ccc(-c3ccno3)cc2)n1 (centres undefined),3,·,·,·,·,·
Cc1nn(C(C)C(=O)c2cccc(Cl)c2)c(C)c1[N+](=O)[O-] (centres undefined),1,2,12,0,-1,4
O=C(COc1ccc(S(=O)(=O)N2CCOCC2)cc1)Nc1ccc(Cl)c(C(F)(F)F)c1,-2,32*,14,3,2,5
Cc1conc1NC(c1cccs1)c1ccc2cccnc2c1O (centres undefined),7,6,39,97*,2,83*
CN1/C(=C\C(=O)COC(=O)c2ccco2)C(C)(C)c2ccccc21,5,3,-30,12,-1,4
CCN(Cc1ccccc1)S(=O)(=O)c1ccc(C(=O)Nc2nnc(C)o2)cc1,17,·,·,·,·,·
COc1cc(OC)c(C2N(C)c3ccccc3N2C)cc1OC,-2,2,-11,53*,-1,59*
Cc1csc(SCC(=O)NCc2ccccc2)n1,-5,2,-2,-2,-1,0
N/C(=N\NS(=O)(=O)c1ccccc1C(F)(F)F)c1ccccn1,-8,·,·,-1,-3,-2
CCC(=NCCc1c(C)[nH]c2ccccc12)C1=C(O)CC(c2ccccc2)CC1=O (centres undefined),-3,15*,29,-4,80*,4
O=S1(=O)CCOCCCN1Cc1ccccc1,-2,·,·,·,·,·
C/C(=N\NC(=O)c1cccc(Br)c1)c1ccccn1,12,·,·,·,·,·
CCCCOC(=O)C[N+](C)(C)CCOC1CC2CCC1(C)C2(C)C (centres undefined),2,4,-24,54*,-2,58*
COc1ccccc1C(=O)N1c2ccccc2Sc2ccccc21,0,11*,-15,-2,14,7
CCOC(=O)/C=C(\C)Sc1cc(O)c2ccccc2c1O,34*,·,·,0,1,0
O=C(N/N=C\c1c(O)ccc2ccccc12)c1ccc(S(=O)(=O)N2CCCCC2)cc1,-4,3,86*,-3,4,9
CCC(C)C(NS(=O)(=O)c1ccc(C)cc1)C(=O)N1CCOCCOCCOCC1 (centres undefined),1,·,·,·,·,·

# From PubChem BioAssay
